Laboratory results from paper PMC10150624 (Journal of Enzyme Inhibition and Medicinal Chemistry, 2023).

Tests used:
EGFR^L858R/T790M = EGFR^L858R/T790M (Homo sapiens, UniProt P00533, L858R/T790M); assay: EGFR kinase inhibition by ELISA, L858R/T790M; type: biochemical; conditions: EGFR^L858R/T790M versus EGFR^WT, kinase assay
A549 cells [1] = assay: AO/EB fluorescent staining, morphology of apoptotic cells; type: cell-based; conditions: A549 cells, 1, 5 or 10 μM, 48 h
Outline: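 A549 cells seeded in 6-well plates at 3.6 × 10^5/mL and grown 24 h, then exposed to test compound for a further 48 h; untreated A549 cells served as control. Cells were stained for a few min with AO/EB dual fluorescent solution, then viewed and photographed by forward fluorescence microscopy for apoptotic morphology.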

A549 cells [2] = assay: Wound healing; type: cell-based; conditions: 5 or 10 μM, 0, 24 and 48 h
Outline: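 Wound-healing format with A549 cells at 3.6 × 10^5/well, exposed to test compound and imaged at 0, 24 and 48 h. Cell migration into the wound was assessed by microscopy and photography.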

H1975 cells [3] = assay: Apoptosis by flow cytometry, Annexin V/PI double staining; type: cell-based; conditions: H1975, 10 μM, 48 h; total apoptotic cells (Q2 + Q3)
Outline: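 H1975 cells in log growth seeded at 3 × 10^5/well, held 24 h at 37 °C, 5% CO2, then exposed to test compound at several concentrations for 48 h. Cells harvested by trypsin, PBS-washed, stained with Annexin V-APC for 30 min and then PI for 3 min at room temperature in the dark, diluted in saline and read at once by flow cytometry. Total apoptotic fraction taken as Q2 + Q3.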

H1975 cells [4] = assay: Cell cycle progression by flow cytometry; type: cell-based; conditions: 24 h
Outline: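 H1975 cells seeded at 3 × 10^5/well and cultured 24 h, then treated with test compound (0.2, 1.0, 5 μM) for 24 h at 37 °C. Cells PBS-washed, fixed overnight in ice-cold 70% ethanol, washed again and stained with PI for 30 min at room temperature in the dark. DNA content analysed by flow cytometry to give the G2/M fraction against an untreated control.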

EGFR^L858R/T790M, sequence (P00533 25-1210 T790M/L858R): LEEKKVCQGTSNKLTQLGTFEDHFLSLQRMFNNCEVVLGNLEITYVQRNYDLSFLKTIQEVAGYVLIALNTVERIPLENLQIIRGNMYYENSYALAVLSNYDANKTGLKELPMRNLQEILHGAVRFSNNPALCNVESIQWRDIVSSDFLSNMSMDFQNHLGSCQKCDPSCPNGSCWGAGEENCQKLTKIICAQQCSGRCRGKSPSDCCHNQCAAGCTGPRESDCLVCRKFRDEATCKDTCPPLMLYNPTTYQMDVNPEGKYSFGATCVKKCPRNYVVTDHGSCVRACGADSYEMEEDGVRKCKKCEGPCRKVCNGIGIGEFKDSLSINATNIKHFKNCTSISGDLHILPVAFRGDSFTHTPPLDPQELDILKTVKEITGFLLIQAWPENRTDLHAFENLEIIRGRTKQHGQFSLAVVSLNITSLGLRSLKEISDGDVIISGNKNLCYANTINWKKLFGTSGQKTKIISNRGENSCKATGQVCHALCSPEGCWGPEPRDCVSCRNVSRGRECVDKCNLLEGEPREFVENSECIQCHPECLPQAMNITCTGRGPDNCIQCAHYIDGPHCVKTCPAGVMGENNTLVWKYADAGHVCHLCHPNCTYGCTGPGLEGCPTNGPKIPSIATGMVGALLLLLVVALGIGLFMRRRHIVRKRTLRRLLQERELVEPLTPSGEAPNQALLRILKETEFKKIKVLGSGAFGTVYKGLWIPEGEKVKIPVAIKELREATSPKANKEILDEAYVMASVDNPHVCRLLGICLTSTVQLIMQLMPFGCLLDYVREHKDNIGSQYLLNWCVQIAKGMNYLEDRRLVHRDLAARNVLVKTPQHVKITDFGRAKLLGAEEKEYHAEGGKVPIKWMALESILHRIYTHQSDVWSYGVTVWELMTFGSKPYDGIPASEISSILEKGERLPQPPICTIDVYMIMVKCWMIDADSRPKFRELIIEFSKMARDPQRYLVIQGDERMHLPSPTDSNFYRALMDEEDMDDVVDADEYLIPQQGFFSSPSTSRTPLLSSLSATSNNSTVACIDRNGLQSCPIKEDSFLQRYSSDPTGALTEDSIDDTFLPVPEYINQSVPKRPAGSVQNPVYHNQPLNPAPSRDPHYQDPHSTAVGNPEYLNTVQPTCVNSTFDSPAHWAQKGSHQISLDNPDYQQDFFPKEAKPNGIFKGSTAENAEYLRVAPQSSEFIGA

| selectivity for EGFR^WT (EGFR^L858R/T790M) | SMILES | apoptosis induction, cell morphology (A549 cells [1]) | wound healing (A549 cells [2]) | apoptosis rate (H1975 cells [3]) | percentage of G2/M-phase cells (H1975 cells [4]; H1975, 0.2 μM) | percentage of G2/M-phase cells (H1975 cells [4]; H1975, 1.0 μM) | percentage of G2/M-phase cells (H1975 cells [4]; H1975, 5 μM) |
| --- | --- | --- | --- | --- | --- | --- | --- |
| more than 16 fold | C=C(Cl)C(=O)Nc1cc(Nc2nc(Nc3cnn(C)c3)c3sccc3n2)c(OC)cc1N(C)CCN(C)C [Compound B7, 2-chloro-N-(2-((2-(dimethylamino)ethyl)(methyl)amino)-4-methoxy-5-((4-((1-methyl-1H-pyrazol-4-yl)amino)thieno[3,2-d]pyrimidin-2-yl)amino)phenyl)acrylamide] | induce apoptosis in A549 cells in a concentration-dependent manner | wound healing was slower in the treated group than that in the blank control group |  |  |  |  |
| more than 76 fold | C=C(Cl)C(=O)Nc1cc(Nc2nc(N3CCc4sccc4C3)c3sccc3n2)c(OC)cc1N(C)CCN(C)C [Compound B1, 2-chloro-N-(5-((4–(6,7-dihydrothieno[3,2-c]pyridin-5(4H)-yl)thieno[3,2-d]pyrimidin-2-yl)amino)-2-((2-(dimethylamino)ethyl)(methyl)amino)-4-methoxyphenyl)acrylamide] | induce apoptosis in A549 cells in a concentration-dependent manner | wound healing was slower in the treated group than that in the blank control group | 22.1% | 24.41% | 27.68% | 31.47% |
